The text below walks through data of ChEMBL document CHEMBL4673221, “Furanoflavones pongapin and lanceolatin B blocks the cell cycle and induce senescence in CYP1A1-overexpressing breast cancer cells” (Bioorg Med Chem, 2018).

Series [1] addresses T1, CYP1A1 (Homo sapiens, UniProt P04798).
T1 sequence (P04798 whole entry): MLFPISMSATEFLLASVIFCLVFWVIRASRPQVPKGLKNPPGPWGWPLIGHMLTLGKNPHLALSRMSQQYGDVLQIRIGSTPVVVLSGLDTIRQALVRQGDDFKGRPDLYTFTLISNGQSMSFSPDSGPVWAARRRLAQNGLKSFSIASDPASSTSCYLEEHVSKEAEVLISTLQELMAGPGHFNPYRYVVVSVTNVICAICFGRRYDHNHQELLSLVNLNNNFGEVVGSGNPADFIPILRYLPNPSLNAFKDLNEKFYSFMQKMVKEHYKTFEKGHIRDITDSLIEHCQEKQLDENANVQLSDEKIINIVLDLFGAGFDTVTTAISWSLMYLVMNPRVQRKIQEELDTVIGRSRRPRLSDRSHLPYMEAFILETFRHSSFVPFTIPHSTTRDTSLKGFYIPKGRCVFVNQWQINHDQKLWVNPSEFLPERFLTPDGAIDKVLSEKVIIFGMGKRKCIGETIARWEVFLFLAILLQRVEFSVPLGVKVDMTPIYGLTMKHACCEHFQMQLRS
As to the kind of experiment: Inhibition of human CYP1A1 expressed in sacchrosomes at 10 uM using 7-ethoxyresorufin as substrate by fluorescence based assay relative to control. To be noted: sacchrosomes expressing human CYP1A1, probe 7-ethoxyresorufin. In outline: (§1)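 Enzymes were microsomal preparations isolated from recombinant baker's yeast (Sacchrosomes). Compounds were screened at 10 μM for percent inhibition, and IC50 values were also determined. Values are mean ± SD of three independent experiments. Alpha-naphthoflavone served as the positive control.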

Series [2] addresses T1, CYP1A1. As to the kind of experiment: Inhibition of human CYP1A1 expressed in human HEK293 cells at 10 uM using 7-ethoxyresorufin as substrate preincubated for 30 mins followed by substrate additon and measured after 60 mins by fluorescence based assay relative to control. Conditions: HEK293 cells expressing human CYP1A1, probe 7-ethoxyresorufin, time 90 min. It is filed as cell-based. An outline of the steps:
(§2)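 The assay used live recombinant human HEK293 cells grown in suspension, each cell line expressing a single CYP (CYP1A1 or CYP1B1). Percent inhibition was read at 10 μM, and IC50 values were determined. Values are mean ± SD of three independent experiments. Alpha-naphthoflavone served as the reference inhibitor.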

The target of series [3] is T2, Cytochrome P450 1B1 (Homo sapiens, UniProt Q16678).
T2 sequence (Q16678 whole entry): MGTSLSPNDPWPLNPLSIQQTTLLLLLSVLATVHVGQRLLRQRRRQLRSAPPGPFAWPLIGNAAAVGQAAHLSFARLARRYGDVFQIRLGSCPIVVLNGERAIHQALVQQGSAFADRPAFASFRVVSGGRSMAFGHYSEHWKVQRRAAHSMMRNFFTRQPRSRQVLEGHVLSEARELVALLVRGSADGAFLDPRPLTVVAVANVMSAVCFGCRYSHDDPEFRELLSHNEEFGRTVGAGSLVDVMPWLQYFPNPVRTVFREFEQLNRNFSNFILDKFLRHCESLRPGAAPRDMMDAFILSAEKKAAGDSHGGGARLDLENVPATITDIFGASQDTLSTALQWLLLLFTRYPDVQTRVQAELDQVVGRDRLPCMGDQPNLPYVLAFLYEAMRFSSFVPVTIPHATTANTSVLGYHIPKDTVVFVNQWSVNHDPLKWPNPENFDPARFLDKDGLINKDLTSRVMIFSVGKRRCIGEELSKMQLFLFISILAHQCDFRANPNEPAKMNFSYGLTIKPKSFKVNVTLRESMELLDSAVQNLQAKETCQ
As to the kind of experiment: Inhibition of human CYP1B1 expressed in human HEK293 cells using 7-ethoxyresorufin as substrate preincubated for 30 mins followed by substrate additon and measured after 60 mins by fluorescence based assay. The format is ADME, cell-based. An outline of the steps: as §2

For series [4], the target named is T3, Cytochrome P450 1A1 (Homo sapiens, UniProt P04798).
T3 sequence (P04798 whole entry): T1 sequence (P04798 whole entry)
Kind of series: Inhibition of human CYP1A1 expressed in HEK293 cells assessed as reduction in CYP1A1 mediated […] induced-toxicity by measuring EC50 at 3 times of IC50 concentration by MTT assay relative to control. The format is cell-based. On the set-up: scale not given: the % may be the effect or the level left. An outline of the steps: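 Adherent HEK293 cells transfected with pcDNA3.1/hCYP1A1 were exposed to B[a]P over 0.05–100 µM, with inhibitor at 3x its IC50 from the suspension HEK293-CYP1A1 assay. The EC50 of B[a]P for cell growth inhibition was derived. Cells transfected with empty plasmid were used for comparison. Values are mean and SD of three independent experiments.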

Series [5] deals with T3, Cytochrome P450 1A1. Kind of series: Inhibition of human CYP1A1 expressed in sacchrosomes using 7-ethoxyresorufin as substrate by fluorescence based assay. An outline of the steps: as §1
For series [6], the target named is T2, Cytochrome P450 1B1. Kind of series: Inhibition of human CYP1B1 expressed in sacchrosomes using 7-ethoxyresorufin as substrate by fluorescence based assay. It is filed as ADME. In outline: as §1
Series [7] addresses T3, Cytochrome P450 1A1. As to the kind of experiment: Inhibition of human CYP1A1 expressed in human HEK293 cells using 7-ethoxyresorufin as substrate preincubated for 30 mins followed by substrate additon and measured after 60 mins by fluorescence based assay. The format is cell-based. In outline: as §2
Series [8] concerns MCF7. As to the kind of experiment: Cell cycle arrest in human MCF-7 cells over expressing CYP1A1 assessed as down regulation of CyclinD1 after 24 hrs by western blotting assay. It is filed as functional, cell-based. In outline:
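Cyclin D1 was detected by Western blot, with β-tubulin as loading control. Untreated cells served as control.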

Series [9] has as its system MCF7. As to the kind of experiment: Induction of cell cycle arrest in human MCF7 over expressing CYP1A cells assessed as accumulation at G0/G1 phase incubated for 24 hrs by PI staining based flow cytometric analysis (Rvb =54.3 %). It is filed as functional. (In flow cytometry, cells or beads pass a laser one at a time.)
For series [10], the system named is MCF7. Kind of series: Antiproliferative activity against human MCF-7 cells overexpressing CYP1A1 assessed as reduction in cell viability. The format is functional, cell-based. In outline: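 MCF-7 cells transfected with pcDNA3.1/CYP1A1 and selected in G418 (1 mg/mL, then […]) to give the stable MCF7-1A1 line. CYP1A1 expression was confirmed by Western blot and 7-ethoxyresorufin enzyme assay. The line was subcloned repeatedly. The reported value is the EC50 for inhibition of proliferation.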

The test system of series [11] is MCF7. Kind of series: Induction of cell cycle arrest in human MCF7 over expressing CYP1A cells assessed as accumulation at S phase incubated for 24 hrs by PI staining based flow cytometric analysis (reference value: 20.1%). The format is functional.
Series [12] relates to MCF7. As to the kind of experiment: Induction of cell cycle arrest in human MCF7 over expressing CYP1A cells assessed as accumulation at G2/M phase incubated for 24 hrs by PI staining based flow cytometric analysis (reference value: 22.6%). It is filed as functional.

Each structure is given as a SMILES string. Calls of active or inactive are those of the source. The rule behind the calls is not given here. Where only a bound is given, the exact number is not on record here.

Consider `COc1c(-c2cc(-c3ccccc3)n(-c3ccc(C#N)cc3)n2)ccc2occc12`, for which the inhibition (in general, how much of the control response was suppressed) at 10 µM at CYP1A1 [1] was above 70%. At CYP1A1 [2], this compound gave an inhibition at 1 h, 10 µM above 84%. The IC50 (as a rule, the midpoint of a concentration-inhibition curve) against Cytochrome P450 1B1 [3] is 5.7 µM; against Cytochrome P450 1A1 [5], 0.28 µM; against Cytochrome P450 1B1 [6], above 20 µM; at Cytochrome P450 1A1 [7] it was 0.49 µM. The Activity at Cytochrome P450 1A1 [4] is on record as 91%.

As for `COc1c(-c2cc(-c3ccccc3)nn2-c2ccccc2[N+](=O)[O-])ccc2occc12`, 10 µM produced 31.6% inhibition on CYP1A1 [1].

For `O=c1cc(-c2cccc(O)c2)oc2c1ccc1occc12`, the IC50 at Cytochrome P450 1B1 [3] was found to be 1.2 µM; against Cytochrome P450 1A1 [5] it was 0.69 µM; against Cytochrome P450 1B1 [6], 3.8 µM; against Cytochrome P450 1A1 [7] it was 0.24 µM.

With `COc1c(-c2cc(-c3ccccc3)nn2-c2ccc(C#N)cc2)ccc2occc12`, the inhibition at 10 µM against CYP1A1 [1] was above 70%. Besides, on CYP1A1 [2], the inhibition at 1 h, 10 µM is above 84%. In addition, the IC50 against Cytochrome P450 1B1 [3] turned out to be 25.5 µM; at Cytochrome P450 1A1 [5], 6.8 µM; against Cytochrome P450 1B1 [6], 6.2 µM; against Cytochrome P450 1A1 [7] it was 8.6 µM.

`O=c1cc(-c2ccccc2)oc2c1ccc1ccccc12` [ALPHA-NAPHTHOFLAVONE]: in the series with MCF7 [8], the outcome was Active. The Activity with MCF7 [9] came out at 55.4%; in the series on MCF7 [11], 24.1%; in the series on MCF7 [12], 20.5%. Besides, the EC50 (in general, the concentration giving half of the maximal effect) in the series on MCF7 [10] is above 20 µM.

On to `COc1c(-c2ccccc2)oc2c(ccc3occc32)c1=O` [KARANJIN], for which the IC50 against Cytochrome P450 1B1 [3] was determined as 0.03 µM; on Cytochrome P450 1A1 [5], 2.7 µM; against Cytochrome P450 1B1 [6], 4.1 µM; against Cytochrome P450 1A1 [7] it was 0.03 µM.

On to `COc1c(C(=O)/C=C(\O)c2ccc3c(c2)OCO3)ccc2occc12` [OVALITENONE], for which the IC50 is 1.5 µM at Cytochrome P450 1B1 [3], 0.28 µM at Cytochrome P450 1A1 [5], 0.6 µM on Cytochrome P450 1B1 [6] and 0.48 µM at Cytochrome P450 1A1 [7].

Turning to `O=c1cc(-c2ccc3c(c2)OCO3)oc2c1ccc1occc12` [PONGAGLABRONE], the concentration for half-maximal inhibition (IC50) worked out at 6.8 µM on Cytochrome P450 1B1 [3], 8.2 µM at Cytochrome P450 1A1 [5], 3.4 µM against Cytochrome P450 1B1 [6] and 6.4 µM on Cytochrome P450 1A1 [7].

For the compound `COc1c(C(=O)/C=C(\O)c2ccccc2)ccc2occc12` [PONGAMOL], the IC50 on Cytochrome P450 1B1 [3] is 4.5 µM; against Cytochrome P450 1A1 [5], 2.4 µM; against Cytochrome P450 1B1 [6] it was 3.9 µM; against Cytochrome P450 1A1 [7], 4.4 µM. In addition, the Activity on Cytochrome P450 1A1 [4] was 73%.
